Assays:
mPRδ [1] = target: T1, mPRδ (Mus musculus, UniProt Q6TCG5); test: PKC activation; type: cell-based; conditions: mPRδ-GFP cells, 300nM, 20 min, increase above control (100%)
T1 sequence (Q6TCG5 1-343): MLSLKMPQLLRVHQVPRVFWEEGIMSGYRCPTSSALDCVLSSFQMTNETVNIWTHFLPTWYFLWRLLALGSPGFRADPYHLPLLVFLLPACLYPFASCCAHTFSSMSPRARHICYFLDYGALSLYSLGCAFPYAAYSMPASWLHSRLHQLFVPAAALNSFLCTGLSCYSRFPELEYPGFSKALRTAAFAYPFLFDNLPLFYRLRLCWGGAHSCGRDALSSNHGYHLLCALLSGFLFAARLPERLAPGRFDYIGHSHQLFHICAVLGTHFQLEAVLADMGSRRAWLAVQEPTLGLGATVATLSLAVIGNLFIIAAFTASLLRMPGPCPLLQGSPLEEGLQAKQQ

mPRδ [2] = target: T1, mPRδ; test: PKA activation; type: cell-based; conditions: mPRδ-GFP cells, 20 min, mean ± SEM, n=4
mPRε [3] = target: T2, mPRε (Mus musculus, UniProt Q6TCG2); test: PKA activation; type: cell-based; conditions: mPRε-GFP cells, 20 min; for PKA activation, pPKA/PKA normalized to control (100%): mean ± SEM, n=4; for increase in PKA activation compared to control treatment: increase above control (100%)
T2 sequence (Q6TCG2 1-375): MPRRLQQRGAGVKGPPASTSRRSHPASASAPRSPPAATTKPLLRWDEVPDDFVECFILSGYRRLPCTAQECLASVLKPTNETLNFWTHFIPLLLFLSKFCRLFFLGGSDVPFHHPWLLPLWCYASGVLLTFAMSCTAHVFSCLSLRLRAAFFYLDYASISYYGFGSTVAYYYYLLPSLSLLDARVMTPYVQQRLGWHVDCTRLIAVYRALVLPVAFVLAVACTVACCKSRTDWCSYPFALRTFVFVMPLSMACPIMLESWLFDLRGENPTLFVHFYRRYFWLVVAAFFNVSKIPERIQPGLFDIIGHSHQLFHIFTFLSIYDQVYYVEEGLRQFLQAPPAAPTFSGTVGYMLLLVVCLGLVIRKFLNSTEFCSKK
How it was run: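 MDA-MB-231 cells lentivirally expressing mouse mPRε-C-terminal GFP, FACS-selected clonal line, kept in DMEM/10% charcoal-stripped FBS, passage ≤20. Treated 20 min with test compound at 3–300nM, lysed in RIPA with phosphatase inhibitors, immunoblotted for phospho and total kinase. Ratio normalized to control within the line, then to host MDA231 cells; n = 4 separate passages; two-way ANOVA, Sidak post hoc.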

mPRδ [4] = target: T1, mPRδ; test: Gq luminescent reporter assay; type: cell-based
mPRε [5] = target: T2, mPRε; test: Gs luminescent reporter assay; type: cell-based
How it was run: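 Clonal MDA-MB-231 cells stably expressing mouse mPRε with a C-terminal GFP tag, transfected (Lipofectamine 3000) with CRE-luciferase reporter, grown 72 h, then treated 6 h with a test compound concentration series; forskolin positive control. Lysed, luciferase luminescence read; runs kept only if positive control ≥2× untreated. Min/max scaled 0–100, curves fitted for EC50; n = 4.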

mPRδ [6] = conditions: MDA231 cells transiently transfected to express mPRδ; cited from earlier work

SMILES	increase in PKC activation/phosphorylation compared to control treatment (mPRδ [1])	PKA activation, pPKA/PKA normalized to control (100%) (mPRδ [2]; 3nM)	PKA activation, pPKA/PKA normalized to control (100%) (mPRδ [2]; 10nM)	PKA activation, pPKA/PKA normalized to control (100%) (mPRδ [2]; 30nM)	PKA activation, pPKA/PKA normalized to control (100%) (mPRδ [2]; 100nM)	PKA activation, pPKA/PKA normalized to control (100%) (mPRδ [2]; 300nM)	PKA activation, pPKA/PKA normalized to control (100%) (mPRε [3]; 3nM)	PKA activation, pPKA/PKA normalized to control (100%) (mPRε [3]; 10nM)	increase in PKA activation compared to control treatment (mPRε [3]; 30nM)	PKA activation, pPKA/PKA normalized to control (100%) (mPRε [3]; 30nM)	increase in PKA activation compared to control treatment (mPRε [3]; 100nM)	PKA activation, pPKA/PKA normalized to control (100%) (mPRε [3]; 100nM)	increase in PKA activation compared to control treatment (mPRε [3]; 300nM)	PKA activation, pPKA/PKA normalized to control (100%) (mPRε [3]; 300nM)	EC50 (mPRδ [4])	EC50 (mPRε [5])	phosphorylation of ERK (mPRδ [6])
CC(=O)[C@H]1CC[C@H]2[C@@H]3CC[C@H]4C[C@H](O)CC[C@]4(C)[C@H]3CC[C@]12C [ALLO, allopregnanolone]	43.58 ± 5.34%	86.327 ± 5.39%	91.441 ± 4.66%	83.155 ± 4.54%	98.624 ± 11.00%	103.26 ± 14.05%	105.57 ± 15.02%	130.55 ± 16.45%	53.44%	153.4 ± 19.57%	60.49%	160.49 ± 20.14%	64.44%	164.44 ± 15.71%	11.3 nM	2.5 nM	significant increase
CC(=O)[C@H]1CC[C@H]2[C@@H]3CCC4=CC(=O)CC[C@]4(C)[C@H]3CC[C@]12C [progesterone]																	significant increase

Reference: publication PMC12032937 (iScience, 2025)
